# Assay results: ChEMBL document CHEMBL3259600, “Synthesis and biological evaluation of some new pyrazoline substituted benzenesulfonylurea/thiourea derivatives as anti-hyperglycaemic agents and aldose reductase inhibitors” (Eur J Med Chem, 2014); call rule not given here
# Assays:
# [1] = biological target: Aldo-keto reductase family 1 member B1 (Rattus norvegicus, UniProt P07943); assay: Inhibition of aldose reductase in rat lens by spectrophotometer analysis
# Summary of the method: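 Crude enzyme from rat lens homogenized in 9 volumes 100 mM potassium phosphate pH 6.2, spun 15,000 × g for 30 min at 4 °C, supernatant used. Assay in 50 mM potassium phosphate pH 6.2 with 0.4 M lithium sulphate, 5 mM β-mercaptoethanol, 10 mM DL-glyceraldehyde, 0.1 mM NADPH, at 37 °C. DMSO-dissolved compound preincubated 5 min, reaction started with NADPH, read spectrophotometrically, triplicate. IC50 by non-linear regression of % inhibition vs log concentration.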
# Rattus norvegicus = assay: Antihyperglycemic activity in glucose-fed hyperglycaemic Wistar albino rat assessed as inhibition of postprandial hyperglycemia at 0.05 mM/kg, po administered via gavage 30 mins prior to glucose challenge measured 60 mins after glucose load; assay type: functional; design: scale not given: the % may be the effect or the level left
# Summary of the method: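 Rats fasted at least 16 h with water available, groups of six. Vehicle 1% w/v CMC in distilled water, 10 ml/kg, given orally. Glucose load 3 g/kg 30 min after treatment. Retro-orbital blood sampled just before and 60 min after the load. Glucose tolerance by AUC, percent activity from AUC against vehicle group, Dunnett's test.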
# [2] = Retardation factor of the compound using chloroform-acetone at ratio of 9:1 as solvent system by thin layer chromatography; assay type: physicochemical
# [3] = Retardation factor of the compound using toulene-ethyl acetate-formic acid at ratio of 5:4:1 as solvent system by thin layer chromatography; assay type: physicochemical
# [4] = Retardation factor of the compound using chloroform-acetone at ratio of 8:2 as solvent system by thin layer chromatography; assay type: physicochemical
Compound,IC50 ([1]; read-out: IC50),Activity (Rattus norvegicus),Rf [2],IC50 [1],Rf [3],Rf [4]
Cc1ccc(C2CC(c3ccc(N(C)C)cc3)=NN2c2ccc(S(=O)(=O)NC(=S)NCc3ccccc3)cc2)cc1 (centres undefined),69.9 nM,21.7%,0.9,,,
CN(C)c1ccc(C2=NN(c3ccc(S(=O)(=O)NC(=O)NCc4ccccc4)cc3)C(c3ccccc3)C2)cc1 (centres undefined),,15.5%,,Not Active,0.85,
CN(C)c1ccc(C2=NN(c3ccc(S(=O)(=O)NC(=O)NCc4ccccc4)cc3)C(c3ccc(Cl)cc3)C2)cc1 (centres undefined),,6.7%,,,0.78,
COc1ccc(C2CC(c3ccc(N(C)C)cc3)=NN2c2ccc(S(=O)(=O)NC(=O)NCc3ccccc3)cc2)cc1 (centres undefined),,17.5%,,Not Active,0.7,
Cc1ccc(C2CC(c3ccc(N(C)C)cc3)=NN2c2ccc(S(=O)(=O)NC(=O)NCc3ccccc3)cc2)cc1 (centres undefined),,12%,,,,0.88
CN(C)c1ccc(C2=NN(c3ccc(S(=O)(=O)NC(=O)NCc4ccccc4)cc3)C(c3ccccc3Cl)C2)cc1 (centres undefined),,4.7%,,Not Active,0.79,
COc1ccc(C2CC(c3ccc(N(C)C)cc3)=NN2c2ccc(S(=O)(=O)NC(=O)NCc3ccccc3)cc2)cc1OC (centres undefined),,18%,,,0.56,
COc1cc(C2CC(c3ccc(N(C)C)cc3)=NN2c2ccc(S(=O)(=O)NC(=O)NCc3ccccc3)cc2)cc(OC)c1OC (centres undefined),,29.3%,0.83,,,
CN(C)c1ccc(C2=NN(c3ccc(S(=O)(=O)NC(=S)NCc4ccccc4)cc3)C(c3ccccc3)C2)cc1 (centres undefined),90.1 nM,24.2%,,,0.88,
CN(C)c1ccc(C2=NN(c3ccc(S(=O)(=O)NC(=S)NCc4ccccc4)cc3)C(c3ccc(Cl)cc3)C2)cc1 (centres undefined),,4.2%,,,0.87,
COc1ccc(C2CC(c3ccc(N(C)C)cc3)=NN2c2ccc(S(=O)(=O)NC(=S)NCc3ccccc3)cc2)cc1 (centres undefined),,11.7%,,,0.65,
CN(C)c1ccc(C2=NN(c3ccc(S(=O)(=O)NC(=S)NCc4ccccc4)cc3)C(c3ccccc3Cl)C2)cc1 (centres undefined),85 nM,15.3%,,,0.75,
COc1cc(C2CC(c3ccc(N(C)C)cc3)=NN2c2ccc(S(=O)(=O)NC(=S)NCc3ccccc3)cc2)cc(OC)c1OC (centres undefined),,28.6%,,,0.92,
CCCCNC(=S)NS(=O)(=O)c1ccc(N2N=C(c3ccc(N(C)C)cc3)CC2c2ccccc2)cc1 (centres undefined),43 nM,10.5%,,,0.88,
CCCCNC(=S)NS(=O)(=O)c1ccc(N2N=C(c3ccc(N(C)C)cc3)CC2c2ccc(Cl)cc2)cc1 (centres undefined),17.5 nM,18.9%,,,0.66,
CCCCNC(=S)NS(=O)(=O)c1ccc(N2N=C(c3ccc(N(C)C)cc3)CC2c2ccc(OC)cc2)cc1 (centres undefined),,17.2%,,,0.9,
CN(C)c1ccc(C2=NN(c3ccc(S(=O)(=O)NC(=S)NC4CCCCC4)cc3)C(c3ccccc3)C2)cc1 (centres undefined),17.8 nM,2.7%,,,0.97,
Cc1ccc(S(=O)(=O)NC(=O)NN2CC3CCCC3C2)cc1 (centres undefined) [GLICLAZIDE],,25.4%,,,,
